Measured values: ChEMBL document CHEMBL6078712, “Triterpenoid phthalimides as selective anti-cancer agents targeting mitochondrial apoptosis” (Eur J Med Chem, 2025)
Blank lines part the entries; values can stand above or below the compound they belong to. The source made the active and inactive calls. The rule behind the calls is not given here.

Experiments:
[1] = test system: CCRF-CEM; experiment: Induction of apoptosis in human CCRF-CEM cells assessed as upregulation of BID expression at 1 to 5 times IC50 incubated for 24 hrs by Western blotting analysis; assay type: functional, cell-based
How it was run: (§1)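 30 µg protein per lane on SDS-PAGE, transferred to nitrocellulose, blocked in 5 % BSA/TBS-Tween. Primary antibodies overnight at 4 °C (Akt, P-Akt Ser473, STAT-3, caspase-3, PARP, cyclin D, cyclin A, Bcl-xL, Bak, Bid, Bim), then HRP secondary and ECL detection. GAPDH as loading control.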

[2] = test system: K562; experiment: Cytotoxicity against human K562 cells assessed as inhibition of cell growth incubated for 72 hrs by MTS assay; assay type: functional, cell-based; conditions: K562, 72 h
How it was run: (§2)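 MTS assay on eight human cancer lines and two non-tumour fibroblast lines. IC50 is the concentration that inhibits cell growth by 50 %. SD typically up to 15 % of the mean.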

[3] = test system: CCRF-CEM; experiment: Inhibition of RNA synthesis in human CCRF-CEM cells at 1 times IC50 incubated for 24 hrs by BrU incorporation based flow cytometry; assay type: functional
How it was run: (§3)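 Fixed in 1 % paraformaldehyde/0.05 % NP-40 (15 min at room temperature, then 4 °C overnight). Stained with cross-reacting anti-BrdU plus FITC secondary (45 min each), then PI/RNase A. Flow cytometry; % BrU-positive cells.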

[4] = test system: CCRF-CEM; experiment: Induction of apoptosis in human CCRF-CEM cells assessed as viable cells at 1 times IC50 incubated for 24 hrs by Annexin V-FITC and PI staining based flow cytometric analysis (reference value: 97.4 %); assay type: functional
How it was run: (§4)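 Washed in Ca2+-containing binding buffer, then stained 15 min at room temperature in the dark with Annexin V-FITC and propidium iodide (PI at half the kit-recommended level). Read at once by flow cytometry with a 488 nm laser, ≥10,000 cells. Debris excluded; quadrants viable, early apoptotic, late apoptotic/necrotic, necrotic. Three independent experiments.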

[5] = test system: CCRF-CEM; experiment: Cytotoxicity against human CCRF-CEM cells assessed as inhibition of cell growth incubated for 72 hrs by MTS assay; assay type: functional, cell-based; how it was run: as §2
[6] = Stability in human plasma assessed as compound remaining at 2 uM incubated for 60 mins by RF-MS analysis; assay type: ADME, cell-free; conditions: read-out: Stability
How it was run: (§5)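 Human plasma stability, plasma protein binding and liver microsome stability, each run in triplicate. Error deviations below 10 %.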

[7] = test system: Mitochondrial membrane; experiment: Induction of mitochondrial membrane potential depolarization in human CCRF-CEM cells assessed as fold increase in fluorescence intensity incubated for 24 hrs by JC-1 staining based flow cytometry; assay type: cell membranes
[8] = test system: CCRF-CEM; experiment: Inhibition of RNA synthesis in human CCRF-CEM cells at 5 times IC50 incubated for 24 hrs by BrU incorporation based flow cytometry; assay type: functional; how it was run: as §3
[9] = test system: HCT 116 TP53(-/-); experiment: Cytotoxicity against human HCT116-p53-null cells assessed as inhibition of cell growth incubated for 72 hrs by MTS assay; assay type: functional, cell-based; how it was run: as §2
[10] = Stability in human plasma assessed as compound remaining at 2 uM incubated for 15 mins by RF-MS analysis; assay type: ADME, cell-free; conditions: read-out: Stability; how it was run: as §5
[11] = test system: CCRF-CEM; experiment: Induction of apoptosis in human CCRF-CEM cells assessed as late apoptotic cells at 1 times IC50 incubated for 24 hrs by Annexin V-FITC and PI staining based flow cytometric analysis (reference value: 0.4 %); assay type: functional; how it was run: as §4
[12] = test system: CCRF-CEM; experiment: Induction of apoptosis in human CCRF-CEM cells assessed as late apoptotic cells at 5 times IC50 incubated for 24 hrs by Annexin V-FITC and PI staining based flow cytometric analysis (reference value: 0.4 %); assay type: functional; how it was run: as §4
[13] = Plasma protein binding in human assessed as fraction bound at 10 uM incubated for 4 hrs by rapid equilibrium dialysis based RF-MS analysis; assay type: ADME, cell-free; conditions: read-out: PPB (converted); how it was run: as §5
[14] = test system: CCRF-CEM; experiment: Induction of apoptosis in human CCRF-CEM cells assessed as early apoptotic cells at 1 times IC50 incubated for 24 hrs by Annexin V-FITC and PI staining based flow cytometric analysis (reference value: 2.1 %); assay type: functional; how it was run: as §4
[15] = Stability in human plasma assessed as compound remaining at 2 uM incubated for 30 mins by RF-MS analysis; assay type: ADME, cell-free; conditions: read-out: Stability; how it was run: as §5
[16] = test system: CCRF-CEM; experiment: Inhibition of DNA synthesis in human CCRF-CEM cells at 5 times IC50 incubated for 24 hrs by BrdU incorporation based flow cytometry; assay type: functional
How it was run: (§6)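 Fixed in ice-cold 70 % ethanol, DNA denatured in 2 M HCl for 30 min, neutralised with borax. Stained with anti-BrdU plus FITC secondary, then PI/RNase A for 1 h. Flow cytometry; % BrdU-positive cells.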

[17] = test system: CCRF-CEM; experiment: Induction of apoptosis in human CCRF-CEM cells assessed as early apoptotic cells at 5 times IC50 incubated for 24 hrs by Annexin V-FITC and PI staining based flow cytometric analysis (reference value: 2.1 %); assay type: functional; how it was run: as §4
[18] = test system: CCRF-CEM; experiment: Induction of apoptosis in human CCRF-CEM cells assessed as downregulation of BCL-XL expression at 5 times IC50 incubated for 24 hrs by Western blotting analysis; assay type: functional, cell-based; how it was run: as §1
[19] = test system: A549; experiment: Cytotoxicity against human A549 cells assessed as inhibition of cell growth incubated for 72 hrs by MTS assay; assay type: functional, cell-based; conditions: A549, 72 h; how it was run: as §2
[20] = test system: CCRF-CEM; experiment: Induction of apoptosis in human CCRF-CEM cells assessed as necrotic cells at 5 times IC50 incubated for 24 hrs by Annexin V-FITC and PI staining based flow cytometric analysis (reference value: 0.4 %); assay type: functional; how it was run: as §4
[21] = Metabolic stability in human liver microsomes assessed as parent compound remaining at 2 uM incubated for 15 mins in presence of NADPH by RF-MS analysis; assay type: ADME, Microsome; conditions: read-out: Stability; how it was run: as §5
[22] = test system: CCRF-CEM; experiment: Induction of apoptosis in human CCRF-CEM cells assessed as necrotic cells at 1 times IC50 incubated for 24 hrs by Annexin V-FITC and PI staining based flow cytometric analysis (reference value: 0.4 %); assay type: functional; how it was run: as §4
[23] = test system: U2OS; experiment: Cytotoxicity against human U2OS cells assessed as inhibition of cell growth incubated for 72 hrs by MTS assay; assay type: functional, cell-based; how it was run: as §2
[24] = test system: HCT-116; experiment: Cytotoxicity against human HCT-116 cells assessed as inhibition of cell growth incubated for 72 hrs by MTS assay; assay type: functional, cell-based; conditions: HCT-116, 72 h; how it was run: as §2
[25] = Cytotoxicity against human K562-Tax cells assessed as inhibition of cell growth incubated for 72 hrs by MTS assay; assay type: functional, cell-based; how it was run: as §2
[26] = Stability in human plasma assessed as compound remaining at 2 uM incubated for 120 mins by RF-MS analysis; assay type: ADME, cell-free; conditions: read-out: Stability; how it was run: as §5
[27] = Cytotoxicity against human BJ cells assessed as inhibition of cell growth incubated for 72 hrs by MTS assay; assay type: toxicity, cell-based; how it was run: as §2
[28] = test system: CCRF-CEM; experiment: Inhibition of DNA synthesis in human CCRF-CEM cells at 1 times IC50 incubated for 24 hrs by BrdU incorporation based flow cytometry; assay type: functional; how it was run: as §6
[29] = test system: CCRF-CEM; experiment: Induction of apoptosis in human CCRF-CEM cells assessed as upregulation of BIM expression at 1 to 5 times IC50 incubated for 24 hrs by Western blotting analysis; assay type: functional, cell-based; how it was run: as §1
[30] = Metabolic stability in human liver microsomes assessed as parent compound remaining at 2 uM incubated for 30 mins in presence of NADPH by RF-MS analysis; assay type: ADME, Microsome; conditions: read-out: Stability; how it was run: as §5
[31] = test system: CCRF-CEM; experiment: Induction of apoptosis in human CCRF-CEM cells assessed as viable cells at 5 times IC50 incubated for 24 hrs by Annexin V-FITC and PI staining based flow cytometric analysis (reference value: 97.4 %); assay type: functional; how it was run: as §4
[32] = test system: CCRF-CEM; experiment: Induction of cell cycle arrest in human CCRF-CEM cells assessed as downregulation of Cyclin A expression at 5 times IC50 incubated for 24 hrs by Western blotting analysis; assay type: functional, cell-based; how it was run: as §1
[33] = Metabolic stability in human liver microsomes assessed as parent compound remaining at 2 uM incubated for 60 mins in presence of NADPH by RF-MS analysis; assay type: ADME, Microsome; conditions: read-out: Stability; how it was run: as §5
[34] = test system: CEM-DNR; experiment: Cytotoxicity against human CEM-DNR cells assessed as inhibition of cell growth incubated for 72 hrs by MTS assay; assay type: functional, cell-based; how it was run: as §2
[35] = Cytotoxicity against human MRC5 cells assessed as inhibition of cell growth incubated for 72 hrs by MTS assay; assay type: toxicity, cell-based; how it was run: as §2

remaining at 1 h, 2 µM [6]: 100% | Activity [7]: Dose-dependent-effect | remaining at 0.25 h, 2 µM [10]: 96% | fraction unbound at 4 h, 10 µM [13]: 0.231 | remaining at 0.5 h, 2 µM [15]: 95% | remaining at 0.25 h, 2 µM [21]: 92% | remaining at 2 h, 2 µM [26]: 89% | remaining at 0.5 h, 2 µM [30]: 87% | remaining at 1 h, 2 µM [33]: 79%
SMILES: CC1(C)[C@@H](O)CC[C@]2(C)[C@H]3CC[C@@H]4[C@H]5[C@H](c6cc7c(c(-c8ccccc8)c6)C(=O)N(c6ccccc6)C7=O)CC[C@]5(C(=O)O)CC[C@@]4(C)[C@]3(C)CC[C@@H]12
Activity [1]: Active | IC50 [2]: > 50 µM | inhibition (INH) [3]: 28.4% | Activity [4]: 90.7% | IC50 [5]: 5.18 µM | inhibition (INH) [8]: 16.1% | IC50 [9]: > 50 µM | Activity [11]: 3.9% | Activity [12]: 4.5% | Activity [14]: 5.4% | inhibition (INH) [16]: 37.8% | Activity [17]: 5.1% | Activity [18]: Active | IC50 [19]: > 50 µM | Activity [20]: 0% | Activity [22]: 0% | IC50 [23]: 25.9 µM | IC50 [24]: 29.4 µM | IC50 [25]: 23.1 µM | IC50 at 72 h [27]: > 50 µM | inhibition (INH) [28]: 35.2% | Activity [29]: Active | Activity [31]: 90.4% | Activity [32]: Active | IC50 [34]: 20 µM | IC50 at 72 h [35]: > 50 µM

SMILES: COC(=O)c1ccc([C@@H]2CC[C@]3(CO)CC[C@]4(C)[C@H](CC[C@@H]5[C@@]6(C)CC[C@H](O)C(C)(C)[C@@H]6CC[C@]54C)[C@@H]23)cc1C(=O)OC
IC50 [2]: > 50 µM | IC50 [5]: > 50 µM | IC50 [9]: > 50 µM | IC50 [19]: > 50 µM | IC50 [23]: > 50 µM | IC50 [24]: > 50 µM | IC50 [25]: 10.3 µM | IC50 at 72 h [27]: > 50 µM | IC50 [34]: 19.7 µM | IC50 at 72 h [35]: > 50 µM

SMILES: CC1(C)[C@@H](O)CC[C@]2(C)[C@H]3CC[C@@H]4[C@H]5[C@H](c6ccc(C#N)c(C#N)c6)CC[C@]5(C(=O)O)CC[C@@]4(C)[C@]3(C)CC[C@@H]12
IC50 [2]: 30 µM | IC50 [5]: 5.9 µM | IC50 [9]: 31.8 µM | IC50 [19]: 19.9 µM | IC50 [23]: 20 µM | IC50 [24]: 23.7 µM | IC50 [25]: 5.08 µM | IC50 at 72 h [27]: 35.5 µM | IC50 [34]: 5.23 µM | IC50 at 72 h [35]: 25.3 µM
